# Measured values collected from several papers.
# Lines come from different studies, so protocols differ.
# Target: Tyrosine-protein kinase Lyn (LYN, Homo sapiens, UniProt P07948)
SMILES,assay,conditions,quantity,result
CN(C)S(=O)(=O)c1ccc2c(c1)/C(=C/c1cc3c([nH]1)CCCC3)C(=O)N2,cell-free assay,0.5 µM,remaining signal,16.2%
CN(C(=O)c1ccccc1)c1cc(N(C)c2ccc3c(c2)CCc2ccc(C(=O)NCCN4CCOCC4)cc2C3=O)ccc1F,"cell-free assay, competition with immobilised ligand",1 µM,remaining binding,86%
CNc1cccc2cc(C(=O)Nc3ccc(C(=O)O)cc3)c(=O)[nH]c12,"enzyme activity, inhibitor",10 µM,inhibition,-4.6%
Cc1cc(NC(=O)c2cccc3cc(-c4cccc5[nH]nc(N)c45)ccc23)ccc1F,"enzyme activity, inhibitor",0.1 µM,activity vs control,88%
Cc1ccc(C(=O)NCc2ccsc2)cc1C#Cc1cn(C(C)C)c2ncnc(N)c12,"enzyme activity, inhibitor",1 µM,activity vs control,0%
COc1cc2c(N3CCN(C(=O)Nc4ccc(OC(C)C)cc4)CC3)ncnc2cc1OCCCN1CCCCC1,cell-free assay,0.5 µM,remaining signal,95.6%
Cc1c(NC(=O)c2cc(C(N)=O)nc3cc(F)ccc23)c(C(F)(F)F)nn1Cc1ccc(C#N)cc1,"cell-free assay, competition with immobilised ligand",1 µM,remaining binding,100%
CN1CCC2(CC1)NC(=O)c1c(c3ccc(Cl)c(Cl)c3n1C)C2C#N (racemic),"thermal stability, DSF",10 µM,ΔTm,-0.1 °C
CC(C)(O)c1cncc(-c2nc3ccc(F)cc3n2C2CC2)c1,"cell-free assay, competition with immobilised ligand",1 µM,remaining binding,100%
CNC(=O)c1cc(Oc2ccc(NC(=O)Nc3ccc(Cl)c(C(F)(F)F)c3)cc2)ccn1,"enzyme activity, inhibitor",0.3 µM,inhibition,10%
Cn1c2c(Cl)c(Cl)ccc2c2cc(N)[nH]c(=O)c21,"thermal stability, DSF",10 µM,ΔTm,0.3 °C
CC(C)(O)[C@H]1CC[C@H](Nc2ccc3ncc(-c4cccc(C(F)(F)F)c4)n3n2)CC1,"enzyme activity, inhibitor",1 µM,remaining activity,41.9%
CCN(CC)CCNC(=O)c1c(C)[nH]c(/C=C2\C(=O)Nc3ccc(F)cc32)c1C,"enzyme activity, inhibitor",0.3 µM,inhibition,42%
COc1ccc(COc2ccc(Cc3cnc(N)nc3N)cc2OC)cc1,cell-free assay,0.5 µM,remaining signal,99.9%
CN(C)C(=O)Cn1cc(-c2nc(C3(c4ccc(-c5cnc(N)nc5)cc4)CC3)no2)cn1,"cell-free assay, competition with immobilised ligand",1 µM,remaining binding,79%
Cc1sc(C(=O)NC2COC2)cc1-n1cc(NC(=O)Nc2c(F)cccc2Cl)cn1,"enzyme activity, inhibitor",10 µM,remaining activity,106%
O=C1c2ccccc2-c2n[nH]c3cccc1c23,"enzyme activity, inhibitor",0.5 µM,activity vs control,97%
Cn1c2c(Cl)c(Cl)ccc2c2cc[nH]c(=O)c21,"thermal stability, DSF",10 µM,ΔTm,0 °C
Cc1ccc(NC(=O)c2ccc(C)c(C(F)(F)F)c2)cc1C#Cc1nn(C2CCC(O)CC2)c2ncnc(N)c12 (centres unmarked),"cell-free assay, inhibitor",10 µM,remaining signal,0%
Clc1ccc(Nc2nnc(Cc3ccncc3)c3ccccc23)cc1,cell-free assay,0.5 µM,remaining signal,91.8%
CNCc1ccccc1-c1csc([C@H](C)Nc2nc(C)nc3cc(OC)c(OC)cc23)c1,"cell-free assay, competition with immobilised ligand",1 µM,remaining binding,100%
CCN(CC)CCNC(=O)c1c(C)[nH]c(/C=C2\C(=O)Nc3ccc(Cl)cc32)c1C,"enzyme activity, inhibitor",0.5 µM,remaining activity,6.34%
Cn1c2c(c3ccc(Cl)c(Cl)c31)C(C#N)C(C)(C)NC2=O (centres unmarked),"thermal stability, DSF",10 µM,ΔTm,0.1 °C
Cc1ccc(-n2nc(C(C)(C)C)cc2NC(=O)Nc2ccc(OCCN3CCOCC3)c3ccccc23)cc1,"enzyme activity, inhibitor",10 µM,inhibition,81%
O=C(NS(=O)(=O)c1ccc(NCC2CCOCC2)c([N+](=O)[O-])c1)c1ccc(N2CCN(Cc3ccc(C(F)(F)F)cc3-c3ccc(Cl)cc3)CC2)cc1Oc1cnc2[nH]ccc2c1,"cell-free assay, competition with immobilised ligand",1 µM,remaining binding,99%
COc1cc(Cl)c(C(=O)N[C@@H](CN[C@H]2CC[C@@H](N)CC2)Cc2ccc(C#N)cc2)cc1-c1ccc(CN[C@H](C)c2ccc(C)cc2)o1,"enzyme activity, inhibitor",1 µM,remaining activity,90%
O=c1cc(-c2cccc3c2Sc2ccccc2S3)oc(N2CCOCC2)c1,"enzyme activity, inhibitor",0.5 µM,remaining activity,106%
Cn1c2c(c3ccc(Cl)c(Cl)c31)C(C#N)C1(CCOCC1)NC2=O (centres unmarked),"thermal stability, DSF",10 µM,ΔTm,-0.2 °C
O=C(N1CCS(=O)(=O)CC1)N1C[C@H](c2ccc(OC(F)(F)F)cc2)C[C@H](c2nc(C3CC3)no2)C1,"cell-free assay, competition with immobilised ligand",1 µM,remaining binding,85%
CC(C)(C)c1nc2c(s1)c1nc(N)ncc1c1ccc(NS(=O)(=O)c3c(F)cccc3F)c(F)c12,"enzyme activity, inhibitor, radiometric",1 µM,remaining activity,87%
N#CC1(c2ccccn2)CCN(Cc2cc(C(=O)N3CCCC3)c(=O)n3ccccc23)CC1,"cell-free assay, competition with immobilised ligand",1 µM,remaining binding,99%
Cn1c2c(Cl)c(Cl)ccc2c2cn[nH]c(=O)c21,"thermal stability, DSF",10 µM,ΔTm,-0.1 °C
CNCc1ccc(-c2cc(-c3nc(-c4ccc(S(=O)(=O)C(C)C)cc4)cnc3N)on2)cc1,"enzyme activity, inhibitor",2 µM,inhibition,53%
N#CC1c2c([nH]c3c(Cl)c(Cl)ccc23)C(=O)NC12CCCCC2 (racemic),"thermal stability, DSF",10 µM,ΔTm,0.2 °C
Cc1ccc(C(=O)Nc2ccc(CN3CCN(C)CC3)c(C(F)(F)F)c2)cc1C#Cc1cnc2cccnn12,"enzyme activity, inhibitor",23.5 nM,remaining activity,0.65%
